High-throughput results as filed in PubChem.
Most compounds without a hit are left out; they make up all but 1.8% or so of the library.
CHRM5 PAM – CHRM5 positive allosteric modulation. activation, % at 3 µM. 360,000 compounds, 0.3% hits. AID 624038. CHO-K1 hM5, Fluo-8 calcium, ACh EC20 PAM; 0% = ACh EC20, 100% = ACh EC100;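 active = activation above the run cutoff, the mean activation of all test compounds plus 3 SD, cut at about 18% in these data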
Target sequence (P08912 whole entry, looked up): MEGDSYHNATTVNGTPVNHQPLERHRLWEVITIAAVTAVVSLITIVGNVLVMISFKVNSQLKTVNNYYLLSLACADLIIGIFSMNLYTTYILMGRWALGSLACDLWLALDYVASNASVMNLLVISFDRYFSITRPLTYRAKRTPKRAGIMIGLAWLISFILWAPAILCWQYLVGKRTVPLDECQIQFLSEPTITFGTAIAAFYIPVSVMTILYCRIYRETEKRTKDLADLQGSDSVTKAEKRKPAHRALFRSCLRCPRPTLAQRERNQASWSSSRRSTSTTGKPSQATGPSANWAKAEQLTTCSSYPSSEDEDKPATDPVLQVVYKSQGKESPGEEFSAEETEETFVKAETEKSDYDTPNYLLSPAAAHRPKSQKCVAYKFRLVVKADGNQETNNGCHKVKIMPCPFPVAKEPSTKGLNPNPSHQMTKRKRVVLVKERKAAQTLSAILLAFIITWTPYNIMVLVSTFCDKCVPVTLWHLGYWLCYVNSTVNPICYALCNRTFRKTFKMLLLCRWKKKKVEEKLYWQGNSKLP
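System – CHO-K1 hM5 cells · Compound – 3 µM, single dose · Incubation – compound preincubation 140 s before EC20 acetylcholine addition · Technique – Fluo-8 calcium fluorescence · Measure – Max/basal fluorescence ratio as % of EC20–EC100 ACh window · Benchmarks – low control EC20 acetylcholine (0%), high control EC100 acetylcholine (100%) · Replication – singlicate, one well per test compound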
CHRM4 agonist – CHRM4 agonism in calcium assay | P08173 | CHO-K1 hM4/Gqi5, Fluo-8 calcium fluorescence; vehicle 0%, full acetylcholine response 100% | activation, % at 3 µM | 360,000 compounds, 0.14% hits | AID 624127;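 active = activation above the run mean over all test wells plus 3 SD, cut at about 32% in these data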;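 note: peak over basal fluorescence ratio per well then scaled between controls; 0% = DMSO wells and 100% = acetylcholine at EC100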
CHRM4 antagonist – blocks acetylcholine activation of human M4 receptor; inhibition, % at 3 µM; AID 624125; 360,000 compounds, 0.73% hits; CHO-hM4 cells, ACh EC80, Fluo-8 calcium fluorescence;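 active = inhibition above its plate's cutoff, the mean inhibition of sample wells plus 3 SD, cut at about 27% in these data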;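 note: 0% = acetylcholine EC80 with DMSO and 100% = DMSO without agonist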
M4 PAM – CHRM4 positive allosteric modulation | CHO-K1 hM4/Gqi5, Fluo-8 calcium fluorescence, ACh EC20; 0% = ACh EC20, 100% = maximal ACh | activation, % at 3 µM | 360,000 compounds, 0.4% hits | AID 624126;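 active = activation above its plate's cutoff, the mean activation of sample wells plus 3 SD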
M5 antag – CHRM5 antagonism in calcium assay. P08912. CHO-hM5 cells, Fluo-8 calcium fluorescence, ACh EC80. inhibition, % at 3 µM. 360,000 compounds, 0.59% hits. AID 624040;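 active = inhibition above a per-plate cutoff, the mean of that plate's test compounds plus 3 SD, cut at about 27% in these data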;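 note: 0% = acetylcholine EC80 with DMSO and 100% = DMSO without agonist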
M5 ag – CHRM5 agonism in calcium assay; P08912; CHO-K1 hM5 cells, Fluo-8 calcium fluorescence; 0% DMSO wells, 100% maximal acetylcholine response; activation, % at 3 µM; 360,000 compounds, 0.19% hits;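 active = activation above the run's mean over test compounds plus 3 SD, cut at about 23% in these data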;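 note: signal is peak over basal fluorescence ratio across the kinetic read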
Numbers without * were called inactive; ! = repeats disagree.

SMILES | CHRM5 PAM | CHRM4 agonist | CHRM4 antagonist | M4 PAM | M5 antag | M5 ag
CCCC(=O)Nc1ccc(C(=O)NNC(=S)NC(=O)c2ccc(Br)o2)cc1 | -5 | -1 | 34* | -13 | 7 | -1
COc1ccc(-c2nn(-c3ccccc3)cc2C(=O)NC(=S)Nc2cc(Cl)ccc2Cl)cc1 | 22* | 2 | -1 | 27 | -16 | 5
CCN(CC(=O)Nc1c(F)cccc1F)C(=O)c1ccc2c(c1)OCCO2 | 2 | 2 | -21 | 37* | 1 | 1
O=C(CSc1nnc(COc2cccc3cccnc23)o1)N1CCc2ccccc21 | -9 | 1 | 5 | 13 | 28* | -3
COCCn1c(SCC(=O)Nc2cc(C)on2)nc2c(c1=O)SC(C)C2 (stereo not given) | 9 | 1 | 5 | 4 | 2 | -2
Cc1cccc(NC(=S)NN2CCN(C)CC2)c1C | -3 | 0 | 1 | 5 | 2 | -5
CNC(=O)Nc1ccccc1C(=O)NCc1ccccc1 | 1 | -3 | 87* | 10 | -3 | -2
CCc1nn(CCCC(=O)NC2CCCCC2C)c(=O)c2cc3occc3n12 (stereo not given) | -1 | 4 | -14 | 13 | 6 | -3
CS(=O)(=O)N(CC(=O)Nc1ccccc1C(=O)NCc1ccccc1)c1ccc2c(c1)OCCO2 | -9 | 7 | 10 | -18 | -6 | 10
COc1ccc(N2C(=NC(=O)C(C)Oc3ccccc3)SC3CS(=O)(=O)CC32)cc1 (stereo not given) | -6 | 0 | 11 | -5 | 21 | -2
Nc1ccc2nc(CCc3ccccc3)[nH]c2c1 | -6 | 6 | -6 | 3 | 5 | -2
CC1=C/C(=N\OS(=O)(=O)c2ccccc2)C(C)=CC1=O | -26 | 18 | 70* | -16 | 66* | 44*
CCC(C)(NC(=O)c1ccccc1)C(=O)O (stereo not given) | 9 | 1 | 22 | 31* | -2 | -2
COc1cc(CNC(=O)Nc2nc(C(N)Cc3ccc(Cl)cc3)cs2)cc(OC)c1OC (stereo not given) | 3 | 2 | 16 | -6 | 6 | -1
Cc1ccc(-n2nc3ccc(N)cc3n2)cc1Cl | -3 | -1 | 10 | -3 | 4 | 1
O=C1c2cccc3c(N4CCCCC4)ccc(c23)C(=O)N1c1ccccc1O | -20 | 39* | 35* | -17 | 35* | 28*
CCCCn1c(N)c(N(CC(C)C)C(=O)c2ccc(OCC3CCCO3)cc2)c(=O)[nH]c1=O (stereo not given) | -2 | 0 | -6 | 7 | -1 | 2
COc1ccc(N2C(=O)c3ccccc3NC(=O)C2C(=O)NCCc2ccccc2F)cc1 (stereo not given) | -11 | 4 | -13 | 7 | 16 | 1
O=C(O)c1ccc(Br)cn1 | 13 | 1 | -1 | 20* | -5 | 2
COc1cccc2c1OCC/C2=N\NC(=O)COc1ccccc1C | -4 | 4 | -2 | 23* | 4 | 1
CN(C)CC/C=C1\c2cc(F)ccc2CSc2ccccc21 | -18 | 11 | 97* | -17 | 98* | -2
CC1=CC(C)(C)N2C(=O)C(=Nc3ccc(O)cc3)c3cccc1c32 | 6 | 0 | 26 | 23 | 5 | 38*
CC1C(=O)N(Cc2cn(CCC3OCCCO3)nn2)CCS(=O)(=O)N1Cc1ccc(-c2ccc(F)cc2)cc1 (stereo not given) | -8 | 17 | -2 | -9 | 7 | 1
O=C(CN1C(=O)NC2(CCCC2)C1=O)NCc1ccccc1 | -3 | 1 | -11 | 5 | 11 | 0
Cc1oc(-c2ccc(Cl)cc2)nc1CS(=O)CC(=O)NCc1ccccc1 (stereo not given) | 0 | 2 | -2 | 21* | 8 | -4
SMILES | CHRM5 PAM | CHRM4 agonist | CHRM4 antagonist | M4 PAM | M5 antag | M5 ag
COC1=CC(=O)OC(c2cccc(Cl)c2)C1 (stereo not given) | -4 | 1 | 9 | 8 | 6 | 0
CC(=O)c1ccc(N2CCN(C(=S)Nc3ccc(Oc4ccccc4)cc3)CC2)cc1 | -31 | 13 | 19 | -21 | 35* | 2
Cc1ccc2c(C)c(C(=O)N(C)C(C)c3ccon3)oc2c1C (stereo not given) | 6 | 2 | -4 | 3 | -2 | -3
CCC(c1nnnn1C(C)(C)C)N1CCN(C/C=C/c2ccccc2)CC1 (stereo not given) | -2 | 3 | -13 | 5 | 5 | -7
CCCN1C(=O)CC(Sc2ncccc2C(=O)O)C1=O (stereo not given) | -2 | 1 | 7 | -2 | 7 | -2
Cc1ccc(NC(=O)C2CCN(S(=O)(=O)c3ccc4ccccc4c3)CC2)nc1 | -3 | 9 | -2 | -1 | -1 | -3
Cc1ccc(CC(=O)N2CCN(c3cccc(C(F)(F)F)c3)CC2)cc1 | -17 | 17 | 28* | -12 | 16 | 4
CC(C)CC(=O)Nc1nc2ccc(S(=O)(=O)N3CCOCC3)cc2s1 | 19* | 3 | -10 | -3 | -8 | 1
CC(C)c1ccc(-c2nc(N3CCCC3)nc3n[nH]c(N)c23)cc1 | 54* | 1 | -5 | 12 | -2 | 3
NC1=NC[C@H](Cc2ccc(O)cc2)N1CCC12CC3CC(CC(C3)C1)C2 | -8 | 2 | 46* | -19 | 7 | -12
C=C1[C@@H](CCO)N(S(=O)(=O)C(C)(C)C)C[C@@H]1C | -2 | 0 | -3 | -6 | 3 | 1
CCOc1ccc(S(=O)(=O)NC(Cc2cnc[nH]2)C(=O)O)cc1 (stereo not given) | 9 | 3 | -6 | 21* | 5 | 5
C=C1C(=O)C=C2CN(C(=O)c3ccccc3)[C@@](Cc3ccc(F)cc3)(C(=O)OC)[C@@H]12 | -41 | 143* | 96* | -18 | 93* | 81*
CCOC(=O)c1sc(NS(=O)(=O)c2ccccc2)nc1C | -3 | 1 | -2 | 4 | -1 | 1
CCN(CC)C(=O)CSc1nc2ccccc2c(=O)n1OC(C)C | 23* | -3 | -9 | 19 | -15 | 4
O=C(C1CCCC1)N1CCCC(Nc2ccc(F)cc2)C1 (stereo not given) | -2 | 0 | 7 | -4 | 1 | -2
Cc1cccc(C)c1NC(=O)[C@@]1(CC(=O)O)CC(/C=C/c2ccccc2)=NO1 | 1 | 3 | -23 | 14* | -4 | -4
O=[N+]([O-])c1cc(S(=O)(=O)NCCCN2CCOCC2)ccc1Cl | -2 | 1 | -2 | -5 | -5 | -1
Cc1ccc(S(=O)(=O)NCC2CCCO2)cc1 (stereo not given) | 14 | 1 | -5 | 0 | -12 | 2
COc1ccccc1C(=O)N/C(=C\c1cn(C)c2ccccc12)C(=O)NCCCn1ccnc1 | -1 | 1 | 0 | -2 | 6 | -4
